HSF1 inhib: HSF1 inhibition; NIH3T3-HGL HSE-luciferase, MG132-induced, luminescence 8 h; active compounds read low; activity change, negative = inhibition, % at 7.5 µM (by protocol); 300,000 tested, 0.77% active;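 active means more than half of replicate wells show activity change below -50%, luminescence cut by over half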;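 further: luciferase reports HSF-1 transcriptional activity via heat shock element; 0% = median of DMSO wells and -100% = zero luminescence signal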
HCV core dimer: HCV core protein dimerization inhibition. TR-FRET GST/Flag-core106 dimerization, 1536-well. inhibition, % at 5 µM. 300,000 tested, 0.33% active;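 active means inhibition above the mean of all tested compounds plus 3 SD, set per screening campaign, cut at about 45% in these data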
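test system = GST/Flag-tagged HCV core106 proteins | probe or stimulus = Eu donor and XL665 acceptor anti-tag antibodies | times = compound-protein-antibody incubation 4 h at 22.5 °C | signal = TR-FRET, excitation 340 nm, emission 617 and 671 nm | measure = percent inhibition of core106 dimerization signal | controls = wells lacking GST-core106 and wells with excess unlabelled core106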
HSF-1 act: increases HSF-1 driven luciferase reporter signal; NIH3T3-HGL HSF-1 luciferase reporter, MG132, 8 h; 100% = twice DMSO control signal; activation, % at 9 µM; 300,000 tested, 1.7% active;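 active means mean replicate activation of at least 50% with a set share of replicates each reaching 50%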;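 further: 0% = median of the neutral control wells and 100% = twice that signal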
ALR inh: human ALR oxidase inhibition via reduced H2O2. 290,000 tested, 3.8% active. AID 485317. inhibition, % (concentration not given with the values). purified ALR, DTT oxidation, H2O2 HRP-luminol luminescence;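 active means mean replicate inhibition above about 79%, with every replicate also reaching it, limit read from the data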
Target sequence (P55789 whole entry, looked up): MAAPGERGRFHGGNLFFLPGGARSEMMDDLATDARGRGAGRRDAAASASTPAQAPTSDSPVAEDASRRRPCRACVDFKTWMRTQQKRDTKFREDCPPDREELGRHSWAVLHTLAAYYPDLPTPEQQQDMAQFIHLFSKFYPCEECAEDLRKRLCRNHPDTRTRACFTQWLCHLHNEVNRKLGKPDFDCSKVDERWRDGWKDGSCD
PHOSPHO1 inh: inhibitors of human PHOSPHO1 phosphatase | Q8TCT1 | recombinant PHOSPHO1, absorbance phosphatase assay | inhibition, % at 13.3 µM | 290,000 tested, 1.1% active | AID 1565; in the data active means inhibition above about 60%
Target sequence (Q8TCT1 whole entry, looked up): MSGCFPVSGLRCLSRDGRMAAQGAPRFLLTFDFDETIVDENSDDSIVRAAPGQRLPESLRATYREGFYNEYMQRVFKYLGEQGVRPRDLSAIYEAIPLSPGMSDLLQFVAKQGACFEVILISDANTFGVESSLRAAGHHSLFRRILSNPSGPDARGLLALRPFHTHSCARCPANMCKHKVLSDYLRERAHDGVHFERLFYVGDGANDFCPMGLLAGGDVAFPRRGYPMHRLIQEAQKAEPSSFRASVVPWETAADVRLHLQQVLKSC
AI-2 QS mod: Vibrio harveyi AI-2 quorum sensing modulation. Vibrio harveyi JMH597 AI-2 luminescence/OD600 ratio, 9 h; active compounds read low; strain lacks LuxN and CqsS sensors; 0 = neutral-control median. activity change, % at 7.5 µM. 300,000 tested, 0.4% active. AID 2094; in the data active means activity change below about -75%, passing the limit was not always enough;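 further: luminescence divided by OD600 gain over 9 h not by final OD600 alone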
* hit, by the source's call; ? = inconclusive; · = no result shown. Hits are enriched below; roughly 6.8% of the tested compounds scored in any of these assays.

SMILES	HSF1 inhib	HCV core dimer	HSF-1 act	ALR inh	PHOSPHO1 inh	AI-2 QS mod
COc1cccc(C(=O)O/N=C(\N)c2ccc([N+](=O)[O-])cc2)c1	27.6	-4.3	59.5*	-0.6	54.6	14.7
O=C(O)CN1C(=O)/C(=C\c2ccccc2OCc2ccc(Cl)cc2Cl)SC1=S	-66.5*	21.1	-70.2	86.8*	34.0	7.3
O=S(=O)(/C(=C/c1ccc(C(F)(F)F)cc1)c1nc2ccccc2[nH]1)c1ccccc1	139.0	3.7	180.4*	33.8	-6.0	8.7
CCOC(=O)c1ccc(NC(=O)Oc2ccccc2)cc1	-50.8*	-5.2	-63.2	-1.7	4.7	24.9
CCOC(=O)CSc1nc2ccc(N3CCOCC3)cc2c(=O)n1Cc1ccccc1	5.3	1.2	25.6	-32.1	60.3*	15.3
CCOc1ccc(-n2ccnc2SCC(=O)Nc2cc(C)on2)cc1	-2.2	-2.3	-0.2	-18.9	-18.8	20.8
CN(C)C=NC(=O)c1cc(C(=O)c2ccc(C(C)(C)C)cc2)c[nH]1	14.1	3.2	50.4*	-0.4	22.6	-43.6
Cc1ccc(S(=O)(=O)Nc2ccc(O)c3cccnc23)cc1	2.8	-14.4	20.4	94.8*	44.0	·
Cc1ccc(C2Cc3cc(O)c(O)cc3CN2)cc1 (configuration not stated)	3.0	2.9	-5.5	98.6*	·	13.5
O=C(C1CCN(S(=O)(=O)c2ccccc2)CC1)N1CCCCCC1	-10.3	·	-7.0	-12.3	-6.2	20.5
CC(=O)c1ccc(OCc2cc(C(=O)NC(C)c3cnn(C)c3)no2)cc1 (configuration not stated)	12.1	-4.0	10.1	-1.5	61.7*	17.7
O=[N+]([O-])c1ccc(S(=O)(=O)N2CCN=C2SCc2ccc(F)cc2)cc1	0.8	3.7	0.3	-0.5	27.4	-5.4
O=C(NCc1n[nH]c(=S)n1-c1ccc(Cl)c(Cl)c1)c1ccc(S(=O)(=O)N2CCCCC2)cc1	2.0	-4.7	-2.1	89.2*	-127.7	-1.7
Cc1ccc(C(O)P(=O)(OC2CCCCC2)OC2CCCCC2)cc1 (configuration not stated)	4.8	0.0	-0.9	3.6	21.9	11.2
CC(C)c1cc(C(N)=O)c(NC(=O)C2CCC2)s1	-9.6	-5.8	10.5	97.5*	32.6	13.5
Cc1c(CN(C)C(=O)c2sc3cc(Cl)ccc3c2Cl)cnn1C	-4.3	1.4	16.9	0.3	40.7	3.6
CC(C)(C)C(=O)NC(=S)NNC(=O)c1ccc(-c2ccccc2)cc1	-17.4	3.1	-17.4	40.3	-77.9	?
CCOC(=O)C1=NN(c2ccc(C)cc2)C2(S1)SC(C(C)=O)=C(C)N2c1ccccc1 (configuration not stated)	22.0	12.4	61.8*	-8.7	-27.2	7.5
C[C@H](NC(=O)c1ccccc1Cl)C(=O)NCCc1ccc(S(N)(=O)=O)cc1	6.7	-1.9	55.6*	-5.6	15.1	12.9
COc1cccc(C2CC(=O)N3CN(c4ccccc4F)CSC3=C2C#N)c1 (configuration not stated)	-4.1	18.0	-7.1	-27.3	28.8	35.9
Cc1cccc(NS(=O)(=O)c2csc(C(N)=O)c2)c1C	0.3	1.5	4.7	-9.3	46.3	16.8
Cc1ccc(S(=O)(=O)Nc2nnc(CC(C)(C)C)s2)cc1	2.1	0.8	2.8	-3.7	·	25.8
Cc1nnc(NC(=O)c2ccc(S(=O)(=O)N3CC(C)OC(C)C3)cc2)o1 (configuration not stated)	-2.6	-12.9	-10.1	5.1	23.8	3.3
O=C1CC(c2ccccc2)c2c(O)cc(O)cc2O1 (configuration not stated)	12.1	-5.0	-7.0	26.7	4.4	16.0
O=[N+]([O-])c1cc(-c2ncccn2)c([N+](=O)[O-])s1	95.3	-7.7	97.4*	98.1*	2.3	38.2
SMILES	HSF1 inhib	HCV core dimer	HSF-1 act	ALR inh	PHOSPHO1 inh	AI-2 QS mod
CC(C)c1ccc(N(C(=O)c2snc(C(N)=O)c2N)C(C(=O)NC2CCCC2)c2ccncc2)cc1 (configuration not stated)	12.2	9.2	15.7	-4.3	37.0	14.0
CN(C)c1ccc(CNC(=O)c2cc(S(=O)(=O)N3CCCC3)cn2C)cc1	-3.8	-6.0	-1.5	98.0*	33.4	-6.0
COc1cc(/C=N/NC(=O)CSc2cc(C)c(Br)cc2C)ccc1O	-0.4	4.1	-14.6	49.2	12.1	14.0
COc1ccc(NC2CCN(C3CC(=O)N(c4ccc(F)c(Cl)c4)C3=O)CC2)cc1 (configuration not stated)	18.4	-4.4	26.7	82.3*	-4.6	21.7
O=C(COC(=O)c1ccccc1Nc1cccc(C(F)(F)F)c1)NCc1ccco1	7.9	64.2*	34.1	26.7	24.4	12.1
Cc1sc2nc(C)n(/N=C/c3ccc(O)cc3O)c(=O)c2c1C	23.3	3.8	63.4*	35.5	47.0	21.8
O=C(O)Cc1sc(Nc2ccccc2)nc1-c1ccc(Cl)cc1	16.5	-0.8	30.6	-7.0	-97.9	24.0
CCOc1ccc(-c2nc(CSCC(=O)NCc3ccco3)c(C)o2)cc1	-72.1*	5.2	-74.0	97.6*	-14.2	3.3
CCn1c(CS(=O)Cc2ccc(Cl)cc2Cl)nnc1SCc1c(Cl)cccc1Cl (configuration not stated)	2.2	9.2	22.0	99.0*	37.3	8.5
Cn1c(SCc2cccc([N+](=O)[O-])c2)nc2c(c1=O)SCC2	-5.7	2.6	-3.8	98.7*	19.5	26.1
O=C(O)c1ccc(N/N=C2/CCSc3ccc(F)cc32)cc1	-0.8	-6.5	10.0	98.3*	26.9	2.5
O=C(Nn1c(O)c(C=C2N=c3ccccc3=N2)sc1=S)c1ccccc1	-0.5	0.2	0.9	24.6	85.8*	10.4
CCCCCC1(C(=O)OCC)CC(CSC(=N)N)OC1=O (configuration not stated)	·	-3.9	·	1.9	36.8	8.2
COc1ccc(N=C(C)C2=C(O)CSC2=O)cc1	1.3	-2.4	-12.7	2.1	88.8*	9.0
COc1cc(/C=C2/C(=O)NN(c3ccccc3)C2=O)cc(Br)c1O	-3.7	-4.8	-5.0	98.5*	43.7	21.1
Cc1ccccc1NC1=NS(=O)(=O)c2ccccc21	-1.0	-5.6	1.0	-3.4	8.5	28.2
CC(C)N(C(=O)COC(=O)c1cccc(C(=O)OCC(=O)N(C(C)C)C(C)C)n1)C(C)C	-9.1	5.1	-0.1	-8.2	44.0	23.6
CC1=C/C(=N\OC(=O)/C=C/c2ccccc2)C(C)=CC1=O	6.6	-3.7	-15.2	94.8*	17.9	23.8
Cn1c(SCC(=O)NCC2CCCO2)ncc(C(=O)Nc2ccc(F)cc2)c1=O (configuration not stated)	69.5	2.9	67.2*	72.4	·	8.7
COc1ccc2nc(-c3ccccn3)[nH]c2c1	17.2	-12.9	29.5	-25.0	·	5.2
CCCCCN1C(=O)Cn2c(nc3ccccc3c2=O)C1C (configuration not stated)	4.0	-5.2	-20.2	-1.7	37.8	10.6
